DENV2 CPE rescue – DENV2-induced cell death inhibition. CPE inhibition, % at 9.99 µM. DENV2-infected cells, cytopathic effect rescue, plate reader. 350,000 tested, 1.7% active; in the data active = CPE inhibition above about 20%, passing the limit was not always enough; inconclusive = no clear call, values can overlap the other calls; tested in BHK-21 cells;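 also: 0% = median of neutral control wells and 100% = median of positive control wells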
S100A4 inh HTS – S100A4-myosin IIA interaction inhibition; P26447; S100A4/TAMRA-MyoIIA peptide fluorescence polarization; inhibition, % at 10.7 µM; 360,000 tested, 0.14% active; AID 652163;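 active = mean inhibition of at least 70% across replicates, with every replicate also reaching that level; inconclusive = mean inhibition reaches 70% but some replicates fall short; inactive = mean inhibition below 70%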
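Assay system: human S100A4 monomer with TAMRA-labelled myosin IIA peptide / Buffer or medium: Calcium-containing HEPES buffer, pH 7.2 / Reagent: TAMRA-labelled myosin IIA heavy-chain peptide probe, 5 nM / Compound: one dose per compound / Timing: polarization read 5 min after assay mix addition, stable 5–60 min / Benchmarks: neutral control DMSO, positive control TFP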
Xi reactivation – activators of X-chromosome reactivation in mouse fibroblasts; activation, % at 7.58 µM; XiGFP mouse fibroblasts, % GFP-positive cells imaging, 3 d; cells co-treated with 5-aza-dC sensitizer; scaled so ellipticine positive control = 100%; 360,000 tested, 0.055% active; AID 743238;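 active = mean normalized replicate activation at least 10% and every replicate at or above 10%; inconclusive = only one of the two criteria met; inactive = mean below 10% and not all replicates reach 10%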;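 also: 0% = median of on-plate neutral control wells and 100% = ellipticine 6 µM median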
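Material: XiGFP fibroblasts, SV40-immortalized. Buffer or medium: DMEM plus 5-aza-dC sensitizer. Compound: single concentration per compound, delivered by pin transfer. Times: 3 days compound exposure. Controls: ellipticine 6 µM.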
E-sel inducer – E-selectin induction on HUVECs | P16581 | HUVEC E-selectin immunofluorescence imaging; normalized: neutral wells 0, TNF-alpha wells 100 | activation, % at 7.58 µM | 260,000 tested, 0.37% active | AID 686992;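 active = mean E-selectin-positive cell signal at least 10% of the positive control, reached in at least 60% of replicates, without over 20% cell loss; inconclusive = no rule given, readout overlaps actives, possibly toxicity-flagged; inactive = the rest, including those meeting only one limit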
Target sequence (P16581 whole entry, looked up): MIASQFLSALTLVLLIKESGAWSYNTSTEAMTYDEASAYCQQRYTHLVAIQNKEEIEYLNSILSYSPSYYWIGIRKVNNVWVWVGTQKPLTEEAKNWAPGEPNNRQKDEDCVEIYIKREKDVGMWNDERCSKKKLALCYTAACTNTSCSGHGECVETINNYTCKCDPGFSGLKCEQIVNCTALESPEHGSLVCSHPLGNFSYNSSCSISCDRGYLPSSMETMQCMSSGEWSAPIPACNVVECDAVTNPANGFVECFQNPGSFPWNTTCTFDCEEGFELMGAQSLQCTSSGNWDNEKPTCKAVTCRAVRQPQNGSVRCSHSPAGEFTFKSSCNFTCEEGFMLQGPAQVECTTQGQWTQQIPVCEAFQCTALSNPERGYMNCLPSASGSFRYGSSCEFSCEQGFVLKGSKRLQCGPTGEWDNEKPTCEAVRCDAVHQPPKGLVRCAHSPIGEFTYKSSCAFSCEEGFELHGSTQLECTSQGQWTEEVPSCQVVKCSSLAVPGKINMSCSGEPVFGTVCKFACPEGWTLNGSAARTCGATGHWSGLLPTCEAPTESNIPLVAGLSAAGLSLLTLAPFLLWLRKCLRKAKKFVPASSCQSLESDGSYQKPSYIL
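material = human umbilical vein endothelial cells (HUVEC), E-selectin induction | quantity = 3,000 cells/well | medium = EGM-2 growth medium on 0.1% gelatin-coated wells | technique = immunofluorescence imaging | read-out basis = % PE-positive cells | control set = TNF-alpha positive control, DMSO neutral control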
An asterisk follows results filed as active; u = inconclusive; x = no result shown. In the library only some 2% were active in any assay of this set; here they are far more common.

SMILES	DENV2 CPE rescue	S100A4 inh HTS	Xi reactivation	E-sel inducer
c1cnc2c(c1)ncc1cscc12	-4	-7	1	0
C[C@H](CO)N1C[C@H](C)[C@H](CN(C)C(=O)NC2CCCCC2)Oc2c(NC(=O)Nc3ccc4c(c3)OCO4)cccc2C1=O	-6	-2	0	8
C[C@@H]1CN([C@@H](C)CO)C(=O)Cc2cc(NC(=O)Cn3cnnn3)ccc2O[C@@H]1CN(C)C(=O)Nc1ccc2c(c1)OCO2	23*	-15	0	-1
O=[N+]([O-])c1ccccc1N/N=C1\CC2CC=CC12 (stereo not drawn)	30*	-1	0	2
Cc1ccc(S(=O)(=O)N2CCN(S(=O)(=O)c3cccs3)CC2)cc1	-4	-2	0	0
CCOC(=O)c1oc2ccc(S(=O)(=O)n3nc(-c4ccc(C)cc4)cc3N)cc2c1C	90*	1	0	1
COc1ccc(/C=C2\Oc3cc(OCC(N)=O)ccc3C2=O)cc1OC	45*	-2	0	0
CC(=O)Nc1cccc(/C(C)=N/NC(=O)c2cccc(S(=O)(=O)N3CCCC3)c2)c1	25*	-1	0	0
Cc1[nH]c(C)c(S(=O)(=O)Nc2ccccc2Cl)c1C(=O)N1CCCC1	-5	-2	0	x
C[C@@H]1CN([C@@H](C)CO)C(=O)c2cc(C#CC3CCCCC3)cnc2O[C@H]1CN(C)Cc1cncnc1	-8	-48	-1	0
O=C(NCc1ccccc1F)[C@@H]1N[C@@H]2c3ccc(-c4ccccc4F)c(=O)n3C[C@@H]2[C@H]1CO	8	4	0	0
CCOC(=O)[C@]12CCC=C1N(Cc1cccc3ccccc13)C(=O)[C@H](CC(=O)N1CCCCC1)C2	u	0	0	x
O[C@H]1C[C@H](c2ccccc2)N(CC2CCCCC2)C[C@@H]1n1cc(C2CC2)nn1	6	0	0	x
NC(=O)CC(NC(=O)c1cccc(Br)c1)c1ccc(NC2CCN(Cc3ccccc3)CC2)c([N+](=O)[O-])c1 (stereo not drawn)	70*	-3	1	0
COc1ccc2c3c(n(C)c2c1)[C@@H](CO)N(Cc1cc(F)ccc1F)CC31CN(C(=O)C2CC2)C1	38*	u	0	0
CCN(CC)C(=O)C1CCN(Cc2cn(C)nc2-c2ccc(Oc3ccccc3)cc2)CC1	-3	-2	0	1
COc1ccc(NC(=O)Nc2ccc3c(c2)CC(=O)N([C@@H](C)CO)C[C@@H](C)[C@@H](CN(C)C(=O)NC2CCCCC2)O3)cc1	4	3	0	0
O=C(NCCN1CCCCC1)[C@@H]1N[C@@H]2c3ccc(-c4ccc(F)cc4)c(=O)n3C[C@@H]2[C@H]1CO	7	-2	0	0
Cc1ccc(F)cc1C(=O)N1CCC1(C)C(=O)O (stereo not drawn)	-7	-2	0	0
COc1ccc(C2(C)CC(C)(C)Nc3ccccc32)cc1 (stereo not drawn)	26*	-6	0	x
CS(=O)(=O)N(Cc1ccc(C(=O)NN=C2CCCCCC2)cc1)c1ccccc1	110*	-1	0	1
COc1ccc(N(CC(=O)NCCSc2ccccc2)S(=O)(=O)c2ccccc2)c(OC)c1	88*	-1	0	0
NC(=O)c1cccc(-c2csc(C(O)c3cccc(Cl)c3)n2)c1 (stereo not drawn)	4	-7	0	0
CN1C(=O)c2cc(NC(=O)Cc3cccs3)ccc2OC[C@@H]2O[C@H](CC(=O)NCC3CCCCC3)CC[C@@H]21	u	-5	0	0
COc1cc2sc3ccc(C#Cc4ccccn4)cc3c(=O)c2cc1OC	23*	-27	0	0
SMILES	DENV2 CPE rescue	S100A4 inh HTS	Xi reactivation	E-sel inducer
O=S(=O)(Nc1nc2ccccc2nc1-[n+]1cccc(N=C([O-])c2ccc(Cl)cc2)c1)c1ccccc1	2	-7	0	x
COC(=O)[C@H]1CN(C(=O)c2ccccc2)C(=O)N1	25*	0	0	x
O=S1(=O)OCCC(c2ccccc2)N1Cc1ccccc1 (stereo not drawn)	17	-11	0	0
CC(=O)N1[C@H](CO)[C@H](c2ccc(-c3cccnc3)cc2)[C@H]1CNC(=O)C1CC1	47*	-1	0	0
CCOC(=O)C(=O)Nc1ccccc1C(=O)Nc1ccc(OC)cc1	2	-2	x	x
C/C=C/c1ccc([C@H]2[C@@H](CO)N(CCC(F)(F)F)C23CN(C(=O)CC2CC2)C3)cc1	65*	1	0	0
O=S(=O)(Nc1nc(SCc2ccc(Cl)cc2)n[nH]1)c1ccc(F)cc1	29*	-9	0	x

From PubChem
